Among the data in ChEMBL document CHEMBL1121696, “Antimicrobial 3-methyleneflavanones” (1981) are MIC values, retold here.

Assay [1] has as its system Candida albicans. Briefly: Compound was tested for the antimicrobial activity against Candida albicans (ATCC 10231, NRRL Y-477); Range is 100 to >100. Type of assay: functional. Summed up:
(§1)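 Agar dilution MIC. Stocks and twofold serial dilutions in DMF or 50% aqueous DMF were mixed 1:100 into molten Eugon agar, giving final 100, 50, 25, 12.5, 6.2, 3.1 mcg/mL (further dilutions sometimes) and ≤1% DMF. Inocula came from 24 h Eugon agar slants at 32 °C, suspended at 10⁶ cells/mL and applied with a Steers replicator. MIC (lowest concentration inhibiting growth) was read after 24 h at 32 °C.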

The subject of assay [2] is Trichophyton benhamiae. Briefly: Compound was tested for the antimicrobial activity against Trichophyton mentagrophytes (ATCC 4807); Range is 12.5-50. Type of assay: functional, Arthroderma benhamiae. Summed up: (§2)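 Spores came from Eugon agar slants grown 1 week at 32 °C, suspended at 10⁶/mL in Eugon broth or saline, and applied by Steers replicator. The lowest inhibitory concentration was read after 48-72 h at 32 °C.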

The subject of the next assay is Aspergillus niger. Briefly: Antimicrobial activity against Aspergillus niger (ATCC 16404). Type of assay: functional. Summed up:
as §2

Assay [3] deals with Candida albicans. Briefly: Antimicrobial activity against Candida albicans (ATCC 10231, NRRL Y-477). The class given is functional. Summed up: as §1
The test system of assay [4] is Trichophyton benhamiae. The experiment in a line: Compound was tested for the antimicrobial activity against Trichophyton mentagrophytes (ATCC 4807); Range is 50 to >100. The class given is functional, Arthroderma benhamiae. Summed up:
as §2

Assay [5] relates to Enterococcus faecalis. Briefly: Antimicrobial activity against Streptococcus faecalis (ATCC 10541). Type of assay: functional. Summed up:
as §1

The test system of assay [6] is Staphylococcus aureus. Briefly: Compound was tested for the antimicrobial activity against Staphylococcus aureus (ATCC 6538, NRRL B2747); Range is 50-100. Type of assay: functional. Summed up:
as §1

Assay [7] concerns Staphylococcus aureus. The experiment in a line: Antimicrobial activity against Staphylococcus aureus (ATCC 6538, NRRL B2747); Range is <3.1-6.2. The class given is functional. Summed up: as §1
Assay [8] deals with Trichophyton benhamiae. Briefly: Compound was tested for the antimicrobial activity against Trichophyton mentagrophytes (ATCC 4807); Range is <3.1-12.5. The class given is functional, Arthroderma benhamiae. Summed up: as §2
Assay [9] deals with Staphylococcus aureus. The experiment in a line: Antimicrobial activity against Staphylococcus aureus (ATCC 6538, NRRL B2747). Type of assay: functional. Summed up:
as §1

In assay [10] the test system is Trichophyton benhamiae. Briefly: Antimicrobial activity against Trichophyton mentagrophytes (ATCC 4807). The class given is functional, Arthroderma benhamiae. Summed up:
as §2

Assay [11] concerns Candida albicans. The experiment in a line: Compound was tested for the antimicrobial activity against Candida albicans (ATCC 10231, NRRL Y-477); Range is 50 to >100. Type of assay: functional. Summed up: as §1
For assay [12], the system named is Trichophyton benhamiae. Briefly: Compound was tested for the antimicrobial activity against Trichophyton mentagrophytes (ATCC 4807); Range is 12.5-25. The class given is functional, Arthroderma benhamiae. Summed up:
as §2

The subject of assay [13] is Enterococcus faecalis. Briefly: Compound was tested for the antimicrobial activity against Streptococcus faecalis (ATCC 10541); Range is 25-50. The class given is functional. Summed up:
as §1

Assay [14] has as its system Trichophyton benhamiae. The experiment in a line: Compound was tested for the antimicrobial activity against Trichophyton mentagrophytes (ATCC 4807); Range is <3.1-25. Type of assay: functional, Arthroderma benhamiae. Summed up:
as §2

Assay [15] has as its system Trichophyton benhamiae. The experiment in a line: Compound was tested for the antimicrobial activity against Trichophyton mentagrophytes (ATCC 4807); Range is 100 to >100. The class given is functional, Arthroderma benhamiae. Summed up:
as §2

For assay [16], the system named is Trichophyton benhamiae. Briefly: Compound was tested for the antimicrobial activity against Trichophyton mentagrophytes (ATCC 4807); Range is 6.2-12.5. The class given is functional, Arthroderma benhamiae. Summed up: as §2
A further assay relates to Cutibacterium acnes. The experiment in a line: Compound was tested for its antimicrobial activity against Propionibacterium acnes (ATCC 6919). Type of assay: functional. Summed up:
(§3)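 Anaerobic bacteria were grown 72 h at 32 °C in fluid thioglycollate medium and used undiluted to inoculate, by Steers replicator, Eugon agar containing serial twofold compound dilutions made in DMF or 50% aqueous DMF (final 100 to 3.1 mcg/mL, ≤1% DMF). MIC was read after 72 h of anaerobic incubation (Gas-Pak jar) at 37 °C.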

A further assay concerns Enterococcus. The experiment in a line: Compound was tested for its antimicrobial activity against Enterococcus (9-25).
Assay [17] concerns Staphylococcus aureus. The experiment in a line: Compound was tested for its antimicrobial activity against Staphylococcus aureus (ATCC 151). The class given is functional. Summed up:
as §1

Assay [18] relates to Enterococcus faecalis. Briefly: Compound was tested for its antimicrobial activity against Streptococcus faecalis (ATCC 10541). The class given is functional. Summed up: as §1
Assay [19] relates to Staphylococcus aureus. Briefly: Compound was tested for the antimicrobial activity against Staphylococcus aureus (ATCC 6538, NRRL B2747); Range is 0.25-0.5. The class given is functional. Summed up:
as §1

For assay [20], the system named is Staphylococcus aureus. Briefly: Compound was tested for its antimicrobial activity against Staphylococcus aureus(9-267). The class given is functional. Summed up:
as §1

Assay [21] deals with Staphylococcus epidermidis. Briefly: Compound was tested for its antimicrobial activity against Staphylococcus epidermidis (ATCC 12228). Type of assay: functional. Summed up:
as §1

Assay [22] has as its system Staphylococcus aureus. The experiment in a line: Compound was tested for its antimicrobial activity against Staphylococcus aureus(9-195). The class given is functional. Summed up: as §1
For assay [23], the system named is Staphylococcus aureus. The experiment in a line: Compound was tested for its antimicrobial activity against Staphylococcus aureus (NRRL B2747). Type of assay: functional. Summed up:
as §1

The test system of another assay is Bacillus subtilis. Briefly: Compound was tested for its antimicrobial activity against Bacillus subtilis (ATCC 6633). Type of assay: functional. Summed up:
as §1

Assay [24] deals with Trichophyton benhamiae. Briefly: Compound was tested for the antimicrobial activity against Trichophyton mentagrophytes (ATCC 4807); Range is 6.1-12.5. The class given is functional, Arthroderma benhamiae. Summed up:
as §2

Assay [25] concerns Staphylococcus aureus. The experiment in a line: Compound was tested for its antimicrobial activity against Staphylococcus aureus (9-195). The class given is functional. Summed up:
as §1

Assay [26] relates to Staphylococcus aureus. The experiment in a line: Compound was tested for its antimicrobial activity against Staphylococcus aureus (9-267). The class given is functional. Summed up:
as §1

Assay [27] has as its system Staphylococcus aureus. The experiment in a line: Compound was tested for its antimicrobial activity against Staphylococcus aureus (ATCC 6538). Type of assay: functional. Summed up:
as §1

Assay [28] has as its system Clostridium acetobutylicum. The experiment in a line: Compound was tested for its antimicrobial activity against Clostridium acetobutylicum (ATCC 824). Type of assay: functional. Summed up:
as §3

A short description of assay [29]: Compound was tested for its antimicrobial activity against Sarcina subflava (ATCC 7468). The class given is functional. Summed up: as §1

In brackets after ≈: the same amount, converted by molar mass.

As a reminder, the MIC is the smallest concentration in the dilution series that meets the test's criterion for growth inhibition. Low readings indicate inhibition by little substance, high ones a need for much substance. As for `C=C1C(=O)c2cc(Br)ccc2OC1c1ccc(Br)cc1` (stereo not given), the MIC against Candida albicans [1] was greater than 100 µg/mL; in the assay with Trichophyton benhamiae [2] it was 12.5 µg/mL (≈ 31.7 µM).

In the case of `C=C1C(=O)c2ccccc2SC1c1ccccc1` (stereo not given), the MIC in the assay with Aspergillus niger was greater than 100 µg/mL; against Candida albicans [3], greater than 100 µg/mL; with Trichophyton benhamiae [4], greater than 50 µg/mL; in the assay on Enterococcus faecalis [5], greater than 100 µg/mL; against Staphylococcus aureus [6], 50 µg/mL (≈ 198 µM).

For `C=C1C(=O)c2ccccc2OC1c1cccc(Cl)c1` (stereo not given), the MIC in the assay on Staphylococcus aureus [7] and against Trichophyton benhamiae [8] was less than 3.1 µg/mL each time.

For the molecule `O=C1/C(=C/Cl)C(c2ccccc2)Oc2ccccc21` (stereo not given), the MIC with Staphylococcus aureus [9], with Aspergillus niger, with Candida albicans [3], with Trichophyton benhamiae [10] and against Enterococcus faecalis [5] was greater than 100 µg/mL each time.

On to `C=C1C(=O)c2ccccc2OC1c1ccc(C(C)(C)C)cc1` (stereo not given), for which the MIC with Candida albicans [11] is greater than 50 µg/mL; against Trichophyton benhamiae [12], 12.5 µg/mL (≈ 42.8 µM); in the assay with Staphylococcus aureus [7], less than 3.1 µg/mL; with Enterococcus faecalis [13] it was 25 µg/mL (≈ 85.5 µM).

Take `C=C1C(=O)c2ccccc2OC1c1ccc(Cl)cc1` (stereo not given): the MIC against Staphylococcus aureus [9] and against Trichophyton benhamiae [14] was less than 3.1 µg/mL in each case.

Regarding `C=C1C(=O)c2cc(Br)ccc2OC1c1ccccc1` (stereo not given), the MIC with Staphylococcus aureus [9] is 50 µg/mL (≈ 159 µM); with Aspergillus niger, greater than 100 µg/mL; against Candida albicans [3], greater than 100 µg/mL; with Enterococcus faecalis [5] it was greater than 100 µg/mL; in the assay with Trichophyton benhamiae [15] it was greater than 100 µg/mL.

`C=C1C(=O)c2ccccc2OC1c1ccccc1` (stereo not given): the MIC against Aspergillus niger amounted to 100 µg/mL (≈ 423 µM); against Trichophyton benhamiae [16], 6.2 µg/mL (≈ 26.2 µM).

On to `CN(C)/C=C1\C(=O)c2ccccc2OC1c1ccccc1` (stereo not given), for which the MIC in the assay with Staphylococcus aureus [9] is greater than 100 µg/mL; in the assay with Aspergillus niger, greater than 100 µg/mL; in the assay with Candida albicans [3], greater than 100 µg/mL; against Trichophyton benhamiae [10] it was 100 µg/mL (≈ 358 µM); in the assay with Enterococcus faecalis [5], greater than 100 µg/mL.

Consider `C=C1C(=O)c2ccccc2OC1(c1ccccc1)c1ccccc1`, for which the MIC against Cutibacterium acnes is 3.1 µg/mL (≈ 9.92 µM); in the assay on Enterococcus, 1 µg/mL (≈ 3.2 µM); against Staphylococcus aureus [17], 0.25 µg/mL (≈ 0.8 µM); with Enterococcus faecalis [18], 1 µg/mL (≈ 3.2 µM); with Trichophyton benhamiae [10] it was greater than 100 µg/mL; in the assay with Staphylococcus aureus [19] it was 0.25 µg/mL (≈ 0.8 µM). Further, the MIC was 0.5 µg/mL (≈ 1.6 µM) against Staphylococcus aureus [20]; 0.78 µg/mL (≈ 2.5 µM) in the assay with Enterococcus faecalis [5]; 0.25 µg/mL (≈ 0.8 µM) in assay [21]; 0.5 µg/mL (≈ 1.6 µM) against Staphylococcus aureus [22]; 0.5 µg/mL (≈ 1.6 µM) with Staphylococcus aureus [23]; 0.25 µg/mL (≈ 0.8 µM) with Bacillus subtilis.

`C=C1C(=O)c2ccccc2OC1c1ccc(Br)cc1` (stereo not given): the MIC against Trichophyton benhamiae [24] is 6.1 µg/mL (≈ 19.4 µM); in the assay on Staphylococcus aureus [7], less than 3.1 µg/mL.

Regarding `C=C1C(=O)c2ccccc2OC1c1cccc2ccccc12` (stereo not given), the minimal inhibitory concentration (MIC) against Aspergillus niger was greater than 100 µg/mL; in the assay on Trichophyton benhamiae [16], 6.2 µg/mL (≈ 21.7 µM); in the assay with Candida albicans [11], greater than 50 µg/mL; with Staphylococcus aureus [7], less than 3.1 µg/mL; against Enterococcus faecalis [5], 50 µg/mL (≈ 175 µM).

With `Oc1c(I)cc(Cl)c2cccnc12` [CLIOQUINOL], the MIC amounted to 12.5 µg/mL (≈ 40.9 µM) with Staphylococcus aureus [25]; 12.5 µg/mL (≈ 40.9 µM) against Staphylococcus aureus [26]; 25 µg/mL (≈ 81.8 µM) against Cutibacterium acnes; 25 µg/mL (≈ 81.8 µM) with Enterococcus; 3.1 µg/mL (≈ 10.1 µM) in the assay with Staphylococcus aureus [17]; 12.5 µg/mL (≈ 40.9 µM) in the assay with Staphylococcus aureus [27]. Further, the MIC against Enterococcus faecalis [18] was 12.5 µg/mL (≈ 40.9 µM); in assay [28], less than 6.2 µg/mL; in assay [21], 12.5 µg/mL (≈ 40.9 µM); in assay [29] it was 3.1 µg/mL (≈ 10.1 µM); in the assay on Staphylococcus aureus [23], 12.5 µg/mL (≈ 40.9 µM); with Bacillus subtilis it was 6.2 µg/mL (≈ 20.3 µM).

Consider `C=C(CC)C(=O)c1ccc(OCC(=O)O)c(Cl)c1Cl` [ETHACRYNIC ACID], for which the MIC against Staphylococcus aureus [9], against Aspergillus niger, in the assay on Candida albicans [3], in the assay with Trichophyton benhamiae [10] and against Enterococcus faecalis [5] was greater than 100 µg/mL each time.

As to `Oc1c(Cl)cc(Cl)c(Cl)c1Cc1c(O)c(Cl)cc(Cl)c1Cl` [HEXACHLOROPHENE], the MIC was found to be 1 µg/mL (≈ 2.46 µM) in the assay on Staphylococcus aureus [25]; 1 µg/mL (≈ 2.46 µM) in the assay with Staphylococcus aureus [26]; 0.06 µg/mL (≈ 0.147 µM) against Cutibacterium acnes; 1 µg/mL (≈ 2.46 µM) in the assay with Enterococcus; 0.5 µg/mL (≈ 1.23 µM) with Staphylococcus aureus [17]; 0.5 µg/mL (≈ 1.23 µM) with Staphylococcus aureus [27]. Also, the MIC in the assay with Enterococcus faecalis [18] stood at 0.125 µg/mL (≈ 0.307 µM); in [28], 0.06 µg/mL (≈ 0.147 µM); in assay [21], 0.5 µg/mL (≈ 1.23 µM); in [29] it was 0.06 µg/mL (≈ 0.147 µM); in the assay on Staphylococcus aureus [23], 0.5 µg/mL (≈ 1.23 µM); in the assay on Bacillus subtilis, 0.125 µg/mL (≈ 0.307 µM).
